According to PubChem BioAssay AID623977 (Vanderbilt High Throughput Screening Facility, 2012):

Target: G protein-activated inward rectifier potassium channel 2 (Homo sapiens) + G protein-activated inward rectifier potassium channel 1 (Homo sapiens) (UniProt P48051+P48549)
Experiment: GIRK1/2 channel activators by patch clamp, confirmation, orthogonal assay for GIRK activator project, HEK-293 hGIRK1/2, whole-cell voltage clamp, Ba2+-sensitive current (AID 623977)
Details: HEK-293 hGIRK1/2, whole-cell patch clamp current
In short: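 Assay system: stable hGIRK1/2 HEK-293 cells / Medium: 20 mM K+ bath, pH 7.4, KCl pipette solution / Dosing: test compound diluted in 20 mM K+ bath solution / Timing: cells patched 24–72 h after plating / Technique: whole-cell patch clamp, -70 mV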

Chain of G protein-activated inward rectifier potassium channel 2 (Homo sapiens) + G protein-activated inward rectifier potassium channel 1 (Homo sapiens) (P48051 whole entry, looked up): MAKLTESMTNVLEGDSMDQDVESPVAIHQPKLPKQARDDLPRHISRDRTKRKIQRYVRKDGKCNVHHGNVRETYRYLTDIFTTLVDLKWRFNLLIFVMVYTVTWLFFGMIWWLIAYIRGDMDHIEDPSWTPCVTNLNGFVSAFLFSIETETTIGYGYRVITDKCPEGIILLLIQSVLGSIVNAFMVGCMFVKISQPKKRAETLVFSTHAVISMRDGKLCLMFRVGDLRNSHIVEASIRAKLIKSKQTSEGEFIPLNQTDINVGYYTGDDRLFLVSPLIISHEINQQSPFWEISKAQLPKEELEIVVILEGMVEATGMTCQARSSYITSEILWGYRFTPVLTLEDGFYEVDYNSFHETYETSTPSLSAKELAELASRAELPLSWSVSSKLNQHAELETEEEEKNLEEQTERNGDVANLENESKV
Chain of G protein-activated inward rectifier potassium channel 2 (Homo sapiens) + G protein-activated inward rectifier potassium channel 1 (Homo sapiens) (P48549 whole entry, looked up): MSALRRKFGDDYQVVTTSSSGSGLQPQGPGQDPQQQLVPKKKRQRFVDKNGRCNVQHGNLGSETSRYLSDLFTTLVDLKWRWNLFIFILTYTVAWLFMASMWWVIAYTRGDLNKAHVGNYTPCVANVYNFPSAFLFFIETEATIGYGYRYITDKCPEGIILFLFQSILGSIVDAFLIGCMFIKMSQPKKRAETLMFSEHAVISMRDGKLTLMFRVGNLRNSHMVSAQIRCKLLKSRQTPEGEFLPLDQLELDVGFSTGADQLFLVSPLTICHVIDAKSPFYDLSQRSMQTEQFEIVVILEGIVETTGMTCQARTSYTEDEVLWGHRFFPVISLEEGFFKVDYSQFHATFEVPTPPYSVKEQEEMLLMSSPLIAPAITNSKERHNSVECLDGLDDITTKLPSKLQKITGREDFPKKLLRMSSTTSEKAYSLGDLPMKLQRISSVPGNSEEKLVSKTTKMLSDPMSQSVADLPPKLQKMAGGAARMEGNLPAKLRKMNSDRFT

EC50: 54.1 nM
SMILES: Cc1cc(NC(=O)Nc2ccc(F)c(F)c2)n(-c2ccccc2)n1
